ChEMBL document CHEMBL2384986, “Re-evolution of the 2-phenylquinolines: ligand-based design, synthesis, and biological evaluation of a potent new class of Staphylococcus aureus NorA efflux pump inhibitors to combat antimicrobial resistance” (J Med Chem, 2013)
Active and inactive are the calls of the source. The calls are words filed in the database; no cut-off is given here.

Key:
[1] = target: T1, Quinolone resistance protein NorA (Staphylococcus aureus) (UniProt P0A0J7); test: Inhibition of NorA in Staphylococcus aureus K2378 assessed as reduction of ciprofloxacin MIC at 0.78 to 100 ug/mL relative to control
T1 sequence (whole entry): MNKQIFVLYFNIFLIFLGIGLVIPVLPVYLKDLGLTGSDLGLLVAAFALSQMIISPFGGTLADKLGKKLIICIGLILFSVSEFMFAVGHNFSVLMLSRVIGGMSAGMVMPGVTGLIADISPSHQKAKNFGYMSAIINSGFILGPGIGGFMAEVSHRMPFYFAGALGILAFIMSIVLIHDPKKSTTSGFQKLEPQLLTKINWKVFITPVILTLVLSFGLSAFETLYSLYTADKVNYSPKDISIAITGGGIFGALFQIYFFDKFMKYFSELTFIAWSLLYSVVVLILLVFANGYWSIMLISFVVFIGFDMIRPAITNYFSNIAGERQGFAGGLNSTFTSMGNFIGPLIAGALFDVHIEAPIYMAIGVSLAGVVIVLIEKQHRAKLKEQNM
Outline: (§1)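 Ciprofloxacin MIC determined by CLSI broth microdilution, alone and combined with scalar dilutions of freshly prepared test compound; checkerboard combination format. Strains: ATCC 25923 (wild type), SA-1199 (norA wt), SA-1199B (norA overexpressing, GrlA A116E), SA-K2378 (norA on multicopy pCU1) and SA-K1902 (norA-deleted).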

Staphylococcus aureus [2] = test: Antibacterial activity against Staphylococcus aureus 1199B overexpressing NorA and grlA A116E mutant assessed as growth inhibition by microdilution method; type: functional
Outline: (§2)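 Broth microdilution MIC per CLSI guidelines for intrinsic antistaphylococcal activity; highest concentration tested 100 μg/mL. SA-1199 is the norA wild-type parent, SA-1199B overexpresses norA and carries GrlA A116E, and SA-K2378 overexpresses norA from multicopy plasmid pCU1 in the norA-deleted SA-K1902 background.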

Staphylococcus aureus [3] = test: Antibacterial activity against Staphylococcus aureus 1199 harboring wild type norA assessed as growth inhibition by microdilution method
[4] = target: T1, Quinolone resistance protein NorA (Staphylococcus aureus); test: Inhibition of NorA in Staphylococcus aureus 1199B harboring grlA A116E mutant assessed as inhibition of ethidium bromide efflux at 50 uM measured for 5 mins by fluorometric analysis relative to control
Outline: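 EtBr loss from SA-1199B (norA overexpressing, GrlA A116E) measured fluorometrically with inhibitor at 50 μM, compared with no-inhibitor control. Read-out is mean total efflux over a 5 min time course, expressed as percent reduction in efflux. Usually run in duplicate.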

[5] = target: Quinolone resistance protein NorA (Staphylococcus aureus, UniProt P0A0J7); test: Inhibition of NorA in Staphylococcus aureus 1199B harboring grlA A116E mutant assessed as inhibition of ethidium bromide efflux measured for 5 mins by fluorometric analysis
Outline: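 Fluorometric EtBr efflux assay in SA-1199B (norA overexpressing, GrlA A116E) over a 5 min time course, compared with no-inhibitor control. Increasing inhibitor concentrations were tested, and IC50 was read by inspection of the dose-response plots. Usually run in duplicate.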

Staphylococcus aureus [6] = test: Reduction of ciprofloxacin MIC in norA-deficient Staphylococcus aureus K1902 at 0.78 to 100 ug/mL; type: functional, organism-based; outline: as §1
[7] = target: T1, Quinolone resistance protein NorA (Staphylococcus aureus); test: Inhibition of wild type NorA in Staphylococcus aureus 1199 assessed as reduction of ciprofloxacin MIC at 0.78 to 100 ug/mL; outline: as §1
[8] = target: T1, Quinolone resistance protein NorA (Staphylococcus aureus); test: Inhibition of NorA in Staphylococcus aureus ATCC 25923 assessed as reduction of ciprofloxacin MIC at 0.78 to 100 ug/mL; outline: as §1
Staphylococcus aureus [9] = test: Antibacterial activity against wild type Staphylococcus aureus ATCC 25923 assessed as growth inhibition by microdilution method; type: functional
Outline: (§3)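 Broth microdilution MIC determination following CLSI guidelines. Strains: wild-type ATCC 25923 and SA-K1902 (norA−). Intrinsic activity was tested up to a top concentration of 100 μg/mL.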

Staphylococcus aureus [10] = test: Reduction of ethidium bromide MIC in mepA-deficient Staphylococcus aureus K2885 at 0.78 to 100 ug/mL; type: functional, organism-based
Outline: (§4)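 The strains are norA-deleted S. aureus carrying pALC2073-mepA (K2886) or the empty pALC2073 vector (K2885). Cloned genes are under a xyl/tetO promoter, induced by 0.05 μg/mL tetracycline, which was present in all experiments with these strains. EtBr MICs were determined by CLSI microdilution, with and without test compound.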

Staphylococcus aureus [11] = test: Antibacterial activity against Staphylococcus aureus K2378 overexpressing norA assessed as growth inhibition by microdilution method; type: functional; outline: as §2
Staphylococcus aureus [12] = test: Inhibition of MepA in Staphylococcus aureus K2886 assessed as reduction of ethidium bromide MIC at 0.78 to 100 ug/mL; outline: as §4
Staphylococcus aureus [13] = test: Antibacterial activity against norA-deficient Staphylococcus aureus K1902 assessed as growth inhibition by microdilution method; type: functional; outline: as §3
[14] = target: T1, Quinolone resistance protein NorA (Staphylococcus aureus); test: Inhibition of NorA in Staphylococcus aureus K2378 assessed as reduction of ciprofloxacin MIC at 0.78 ug/mL relative to control; outline: as §1
Staphylococcus aureus [15] = test: Inhibition of MepA in Staphylococcus aureus K2886 assessed as reduction of ethidium bromide MIC at 0.78 ug/mL relative to control
Outline: (§5)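 Ethidium bromide MIC by CLSI microdilution, alone and combined with test compound. Strain SA-K2886 is norA-deleted and carries pALC2073-mepA, with mepA under a xyl/tetO promoter; 0.05 μg/mL tetracycline was included throughout to induce expression.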

[16] = target: T1, Quinolone resistance protein NorA (Staphylococcus aureus); test: Inhibition of NorA in Staphylococcus aureus 1199B harboring grlA A116E mutant assessed as reduction of ciprofloxacin MIC at 3.13 ug/mL relative to control; outline: as §1
Staphylococcus aureus [17] = test: Inhibition of MepA in Staphylococcus aureus K2886 assessed as reduction of ethidium bromide MIC at 1.56 ug/mL relative to control; outline: as §5

SMILES	fold change (FC) [1]	MIC (Staphylococcus aureus [2]) [µM]	MIC (Staphylococcus aureus [3]) [µg/mL]	inhibition [4] [%]	IC50 [5] [µM]	Activity (Staphylococcus aureus [6])	inhibition [7]	inhibition [8]	also measured
CCCOc1ccc(-c2cc(OCCN3CCC4(CC3)OCCO4)c3ccccc3n2)cc1	4	> 200	> 100	80.4	8.5	inactive	inactive	inactive	
CCCOc1ccc(-c2cc(OC3CN4CCC3CC4)c3ccccc3n2)cc1 (stereo not given)		> 200		91.3	14.8				
CCCOc1ccc(-c2cc(OCCCN(C)C)c3ccccc3n2)cc1.Cl	4	> 200	> 100	90.6	3.9	inactive	inactive	inactive	MIC (Staphylococcus aureus [9]): > 100 µg/mL; Activity (Staphylococcus aureus [10]): inactive; MIC (Staphylococcus aureus [11]): 25 µg/mL; inhibition (Staphylococcus aureus [12]): Active; MIC (Staphylococcus aureus [13]): 25 µg/mL
CCCOc1ccc(-c2cc(OCCN3CCCC3)c3ccccc3n2)cc1		> 200		94.2	9.3				
CCCOc1ccc(-c2cc(OCCN3CCN(C)CC3)c3ccccc3n2)cc1		> 200		91	9.7				
CCCOc1ccc(-c2cc(OCCn3cccc3)c3ccccc3n2)cc1				4.1					
CCCOc1ccc(-c2cc(OCCN3CCCCCC3)c3ccccc3n2)cc1	16	> 200	> 100	86	6.4	inactive	inactive	inactive	fold change (FC) [14]: 16; fold change (FC) (Staphylococcus aureus [15]): 16; MIC (Staphylococcus aureus [9]): > 100 µg/mL; fold change (FC) [16]: 16; Activity (Staphylococcus aureus [10]): inactive; MIC (Staphylococcus aureus [11]): 50 µg/mL; inhibition (Staphylococcus aureus [12]): Active; MIC (Staphylococcus aureus [13]): 50 µg/mL
CCCOc1ccc(-c2cc(OCCN(C(C)C)C(C)C)c3ccccc3n2)cc1	4	> 200	> 100	88.2	8.3	inactive	inactive	inactive	MIC (Staphylococcus aureus [9]): > 100 µg/mL; Activity (Staphylococcus aureus [10]): inactive; MIC (Staphylococcus aureus [11]): > 100 µg/mL; inhibition (Staphylococcus aureus [12]): Active; MIC (Staphylococcus aureus [13]): 100 µg/mL
CCCOc1ccc(-c2cc(OC3CCCN(C)C3)c3ccccc3n2)cc1 (stereo not given)	4	> 200	> 100	88.2	8	inactive	inactive	inactive	
Fc1ccc([C@H]2CCNC[C@@H]2COc2ccc3c(c2)OCO3)cc1				85					
CCCOc1ccc(-c2cc(OCCN(C)C)c3ccccc3n2)cc1		> 249		92	9.9				
CCCOc1ccc(-c2cc(OCCN3C(=O)c4ccccc4C3=O)c3ccccc3n2)cc1				8.3					
CCCOc1ccc(-c2cc(OCCN3CCNCC3)c3ccccc3n2)cc1	4	> 200	> 100	93.4	8.3	inactive	inactive	inactive	fold change (FC) (Staphylococcus aureus [17]): 16; MIC (Staphylococcus aureus [9]): > 100 µg/mL; fold change (FC) [16]: 16; Activity (Staphylococcus aureus [10]): inactive; MIC (Staphylococcus aureus [11]): 50 µg/mL; inhibition (Staphylococcus aureus [12]): Active; MIC (Staphylococcus aureus [13]): 25 µg/mL
CCCOc1ccc(-c2cc(OC(C)CN(C)C)c3ccccc3n2)cc1 (racemic)		> 200		86.2	13.3				
CCCOc1ccc(-c2cc(OCCN(CC)Cc3ccccc3)c3ccccc3n2)cc1		> 200		72.5					
CCCOc1ccc(-c2cc(OCCN3CCSCC3)c3ccccc3n2)cc1				57.7					
CCCOc1ccc(-c2cc(OCCN3CCC(=O)CC3)c3ccccc3n2)cc1		> 200		71.7					
CCCOc1ccc(-c2cc(OCCC(C)C)c3ccccc3n2)cc1				33.2					
CCCOc1ccc(-c2cc(OCC(C)N(C)C)c3ccccc3n2)cc1.Cl (stereo not given)	4	> 200	> 100	90.4	7.5	inactive	inactive	inactive	
COC(=O)[C@H]1[C@H]2C[C@@H]3c4[nH]c5cc(OC)ccc5c4CCN3C[C@H]2C[C@@H](OC(=O)c2cc(OC)c(OC)c(OC)c2)[C@@H]1OC [RESERPINE]	4	> 150	> 100		9.2	inactive	inactive	inactive	MIC (Staphylococcus aureus [9]): > 100 µg/mL; MIC (Staphylococcus aureus [11]): > 100 µg/mL; MIC (Staphylococcus aureus [13]): > 100 µg/mL
CCCOc1ccc(-c2cc(OCCN)c3ccccc3n2)cc1		> 310		96.1	9.3				
CCCOc1ccc(-c2cc(OCCN(CC)CC)c3ccccc3n2)cc1	4	> 200	> 100		8.9	inactive	inactive	inactive	MIC (Staphylococcus aureus [9]): 100 µg/mL; MIC (Staphylococcus aureus [11]): 50 µg/mL; MIC (Staphylococcus aureus [13]): 50 µg/mL
CCCCN(CCCC)CCOc1cc(-c2ccc(OCCC)cc2)nc2ccccc12		> 200		88.6	9.2				
CCCOc1ccc(-c2cc(OCCN3CCc4cc(OC)c(OC)cc4C3)c3ccccc3n2)cc1				79.6					
CCCOc1ccc(-c2cc(OCc3ccccn3)c3ccccc3n2)cc1				19.6					
CCCOc1ccc(-c2cc(OCCN3CCOCC3)c3ccccc3n2)cc1		> 200		86.9	10.7				
O=C(O)c1cn(C2CC2)c2cc(N3CCNCC3)c(F)cc2c1=O [CIPROFLOXACIN]			0.63						MIC (Staphylococcus aureus [9]): 0.31 µg/mL; MIC (Staphylococcus aureus [11]): 2.5 µg/mL; MIC (Staphylococcus aureus [13]): 0.63 µg/mL
CCCOc1ccc(-c2cc(OCCN3CCN(Cc4ccccc4)CC3)c3ccccc3n2)cc1	4	> 200	> 100	81.2	3.8	inactive	inactive	inactive	MIC (Staphylococcus aureus [9]): > 100 µg/mL; Activity (Staphylococcus aureus [10]): inactive; MIC (Staphylococcus aureus [11]): > 100 µg/mL; inhibition (Staphylococcus aureus [12]): Active; MIC (Staphylococcus aureus [13]): > 100 µg/mL
CCCOc1ccc(-c2cc(OCCN(Cc3ccccc3)Cc3ccccc3)c3ccccc3n2)cc1				0					
CCCOc1ccc(-c2cc(OCCN3CCc4ccccc4C3)c3ccccc3n2)cc1				67.9					
